Experimental data taken from paper PMC5854750 (European Journal of Drug Metabolism and Pharmacokinetics, 2017).

Assays:
healthy male volunteers [1] = test: Single-rising dose; assay type: in vivo, human
[2] = SRD component: plasma and urine pharmacokinetics; assay type: in vivo, human
[3] = Bioavailability/food effect; assay type: in vivo; conditions: male, human, plasma, oral, 25 mg, Median t max
In short: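 Healthy men (18–45 y, BMI 18.5–29.9 kg/m2) in a randomised crossover received single oral 25 mg doses as tablet fasted, tablet after a high-fat, high-calorie meal, or 5-mg/mL solution fasted. Washout was at least 14 days, and PK sampling ran to Day 9 per period. Plasma was assayed by validated LC-MS/MS over 1.00–1000 nM (linear calibration, 1/x² weighting, QC in K3-EDTA plasma). Adjusted gMean ratios are reported with 90% CI.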

healthy male volunteers [4] = test: BA/FE component: safety and tolerability; assay type: in vivo, human; conditions: Part 2 (BA/FE), 25 mg, six of 11 subjects
In short: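 Open-label, randomised three-way crossover in 12 healthy men (18–45 y, BMI 18.5–29.9 kg/m2). Each received single oral 25 mg doses: tablet fasted, tablet after a standardised high-fat, high-calorie meal, and 5-mg/mL solution fasted, in one of six sequences. Washout between periods was at least 14 days. Safety was monitored to Day 9 of each period, with spontaneous AEs recorded by onset, end time and intensity.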

[5] = cited from earlier work

C[C@@H](Oc1ccc(S(C)(=O)=O)cc1C(=O)N1C[C@@H]2C[C@]2(c2cc(C(F)(F)F)on2)C1)C(F)(F)F [BI 425809]
Subjects with at least one AE assessed as related to treatment (healthy male volunteers [1]; Part 1 (SRD), 27 of 72 subjects (includes placebo subjects)): 37.5% | Changes from baseline of QTcF interval, QT interval or heart rate vs placebo (healthy male volunteers [1]; Part 1, any of the doses tested): no statistically relevant differences | Colour discrimination and visual acuity tests (healthy male volunteers [1]; SRD): no changes from baseline | Incidence of AEs (healthy male volunteers [1]; SRD, 0.5-mg group): 16.7% | Incidence of AEs (healthy male volunteers [1]; SRD, 150-mg group): 100% | Subjects with eye disorder AE (photopsia, blurred vision or chromatopsia) (healthy male volunteers [1]; SRD, 150-mg group, n = 6): all six subjects | Subjects with at least one AE (healthy male volunteers [1]; SRD, all BI 425809 doses 0.5–150 mg, 34/54 subjects): 63.0% | Bond–Lader VAS scores of other items (calmness, contentment, external and internal perception) (healthy male volunteers [1]; SRD, dose levels of 100 and 150 mg): increased | Bond and Lader VAS and Bowdle VAS scores for subjective feelings of sedation (healthy male volunteers [1]; SRD, doses of 10 mg and greater): increase | Subjects with abnormalities on the Amsler grid test (healthy male volunteers [1]; SRD, one each at 25 and 100 mg): two subjects | Maximally tolerated dose (healthy male volunteers [1]; SRD, single oral dose, escalation terminated owing to dose-limiting AEs): 150 mg | ECG findings (healthy male volunteers [1]; both parts): No clinically relevant abnormal findings | Neurological examination findings (healthy male volunteers [1]; both parts): No clinically relevant abnormal findings | Subjects with at least one AE assessed as related to treatment (healthy male volunteers [1]; both parts, 33/83 subjects (includes placebo subjects)): 39.8% | Changes in laboratory parameters, hormone levels, haematology or vital signs (healthy male volunteers [1]; either part of the study): no clinically relevant changes | Time to disappearance of headache (healthy male volunteers [1]; first day of dosing): ≤ 12 h | Tolerability (healthy male volunteers [1]; single dose, anticipated therapeutic dose range of 5–25 mg): generally well-tolerated | Fractional renal excretion ([2]; SRD, similar across all dose groups): 5% | Tmax ([2]; male, human, plasma, oral): ~0.75 h | half-life ([2]; male, human, plasma, oral): 32.5 to 47 h | Tmax ([3]; 25-mg solution, fasted): 0.875 h | Tmax ([3]; 25-mg tablet, fasted): 4 h | Tmax ([3]; 25-mg tablet, fed): 1.77 h | Subjects with at least one AE assessed as related to treatment (healthy male volunteers [4]): 54.5% | Biopharmaceutics Classification System class [5]: Class II | Permeability [5]: high
